Experimental findings from ChEMBL document CHEMBL1155175, “Salicylidene acylhydrazides that affect type III protein secretion in Salmonella enterica serovar typhimurium” (Antimicrob Agents Chemother, 2007) are described below.

The source made the active and inactive calls. The rule behind the calls is not given here.

Data set [1] concerns Salmonella typhimurium. The data set is described as follows: Antibacterial activity against Salmonella enterica serovar Typhimurium TT16729 assessed as inhibition of SPI1 protein secretion T3SS-mediated invasion in MDCK cells at 20 uM. Particulars: Salmonella enterica subsp. enterica serovar Typhimurium. It is filed as functional, organism-based. The method, boiled down: (§1)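 Bacteria grown in LB (overnight, then 1:10 subculture 3 h, 37°C, closed tubes) with compound at 20 µM or DMSO, then seeded on MDCK cells in HEPES-DMEM, MOI 10:1. Gentamicin 50 µg/ml for 45 min; cells lysed at 2 h with 0.5% deoxycholate; invasion = CFU at 2 h / CFU seeded, as percentage of input.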

In data set [2] the test system is Salmonella typhimurium. As to the kind of experiment: Inhibition of Salmonella enterica serovar Typhimurium TT16729 invasion in MDCK cells at 20 uM by gentamycin protection assay. It is filed as functional, organism-based. Particulars: Salmonella enterica subsp. enterica serovar Typhimurium. In short, it runs like this: as §1
Data set [3] has as its system Salmonella typhimurium. As to the kind of experiment: Antibacterial activity against Salmonella enterica serovar Typhimurium TT16729 assessed as reduction in expression of bacterial cell bound flagellin at 80 uM by SDS-PAGE. Format: functional, organism-based. Particulars: Salmonella enterica subsp. enterica serovar Typhimurium. The method, boiled down: (§2)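 Bacteria grown 16–18 h in LB with compound (40 or 80 µM) or DMSO; flagellin released by 150 mM NaCl/10 mM HCl for 5 min at room temperature, bacteria removed by centrifugation, supernatant proteins TCA-precipitated and run on 9% SDS-PAGE; loading normalized by OD600.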

For data set [4], the system named is Salmonella typhimurium. The data set is described as follows: Antibacterial activity against Salmonella enterica serovar Typhimurium TT16729 motility assessed as reduction of swimming zone on soft agar plates at 40 uM. It is filed as functional, Salmonella enterica subsp. enterica serovar Typhimurium. In short, it runs like this: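 Swimming motility on soft agar (tryptone 10 g/liter, NaCl 5 g/liter, 0.3% agar) prepared 1 day ahead, compound at 40 µM final; 20 µl overnight culture inoculated into agar; zone diameter read after 8 h at 37°C.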

A further data set has as its system MDCK. As to the kind of experiment: Cytotoxicity against MDCK cells at 20 uM to 40 uM. It is filed as cell-based, Canis lupus familiaris. Particulars: dog.
For data set [5], the system named is Salmonella typhimurium. The data set is described as follows: Antibacterial activity against Salmonella enterica serovar Typhimurium TT16729 at 20 uM to 40 uM. Format: functional, organism-based. Particulars: Salmonella enterica subsp. enterica serovar Typhimurium.
Data set [6] deals with Salmonella typhimurium. As to the kind of experiment: Antibacterial activity against Salmonella enterica serovar Typhimurium TT16729 expressing SPI1 effector protein assessed as increase in beta-lactamase activity in cytosolic fraction at 20 uM by immunoblotting. Format: functional, organism-based. Particulars: Salmonella enterica subsp. enterica serovar Typhimurium. The method, boiled down: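 TT16729 carrying pAUN-1 (SipB–β-lactamase fusion) grown to invasiveness in kanamycin LB, then 2 h in DMEM with kanamycin, L-glutamine and HEPES; compound 20 µM in all steps, DMSO control. Cells lysed (freeze-thaw, lysozyme 1 mg/ml 1 h 4°C, sonication), 5,000 x g clearing, then 50,000 x g 1 h. Cytosolic fraction assayed by nitrocefin (50 µg/ml, PBS) cleavage at A486, per min per OD600 or µg protein.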
For orientation: A western blot detects proteins with antibodies after separation by electrophoresis.

The subject of a further data set is RAW264.7. The data set is described as follows: Effect on nitric oxide production in mouse RAW264.7 cells. Format: functional, cell-based.
The test system of data set [7] is Salmonella typhimurium. As to the kind of experiment: Antibacterial activity against Salmonella enterica serovar Typhimurium TT16729 assessed as decrease in spvA-lacZ expression at 40 uM. Particulars: Salmonella enterica subsp. enterica serovar Typhimurium. Format: functional, organism-based.
The test system of data set [8] is Salmonella typhimurium. As to the kind of experiment: Antibacterial activity against Salmonella enterica serovar Typhimurium 14028 assessed as inhibition of sseJ-HA fusion protein secretion by immunoblotting. Particulars: Salmonella enterica subsp. enterica serovar Typhimurium.
Data set [9] deals with Salmonella typhimurium. As to the kind of experiment: Antibacterial activity against Salmonella enterica serovar Typhimurium TT16729 in mouse RAW264.7 cells assessed as increase in nitric oxide level at 40 uM after 16 hrs. Particulars: Salmonella enterica subsp. enterica serovar Typhimurium. It is filed as functional, organism-based. In short, it runs like this: (§3)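 Opsonized bacteria infect RAW264.7 macrophages (MOI 10:1, gentamicin protection); compound or DMSO present in media from 1 h postinfection. Nitrite accumulated in culture medium at 16 h postinfection measured with Griess reagent (OD525), converted to µM against sodium nitrite standards.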

In data set [10] the test system is Salmonella typhimurium. As to the kind of experiment: Antibacterial activity against Salmonella enterica serovar Typhimurium TT16729 assessed as decrease in transcription of lacZ-prgH at 40 uM. It is filed as functional, organism-based. Particulars: Salmonella enterica subsp. enterica serovar Typhimurium.
Data set [11] concerns Salmonella typhimurium. The data set is described as follows: Antibacterial activity against Salmonella enterica serovar Typhimurium TT16729 in mouse RAW264.7 cells assessed as reduction of intracellular bacterial replication at 40 uM after 16 hrs. It is filed as functional, organism-based. Particulars: Salmonella enterica subsp. enterica serovar Typhimurium. The method, boiled down: (§4)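 RAW264.7 cells in RPMI/10% FBS infected at MOI 10:1 with LB-agar-grown, mouse-serum-opsonized bacteria; gentamicin 50 µg/ml for 45 min, then 10 µg/ml. Compound added to killing and maintenance media from 1 h postinfection onward. Hypotonic lysis at 2 and 16 h; growth yield = CFU 16 h / CFU 2 h.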

Data set [12] concerns Salmonella typhimurium. As to the kind of experiment: Antibacterial activity against Salmonella enterica serovar Typhimurium 14028 assessed as reduction in sseJ-HA fusion protein secretion in hexadecane extracted fraction at 20 and 40 uM by immunoblotting. Particulars: Salmonella enterica subsp. enterica serovar Typhimurium. It is filed as functional, organism-based. The method, boiled down:
(§5)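 Strain 14028 grown overnight in low-pH minimal medium MM5.8 (SPI2-inducing) with compound or DMSO control; whole cells, hexadecane-extractable fraction and cell-free supernatant separated, volumes normalized by OD600, supernatant proteins TCA-precipitated; SseJ-HA detected by immunoblot on 12% SDS-PAGE with anti-HA monoclonal antibody (1:1,000) and chemiluminescence.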

Data set [13] has as its system Salmonella typhimurium. The data set is described as follows: Antibacterial activity against Salmonella enterica serovar Typhimurium TT16729 assessed as decrease in transcription of lacZ-hilA at 40 uM. Particulars: Salmonella enterica subsp. enterica serovar Typhimurium. It is filed as functional, organism-based.
In data set [14] the test system is Salmonella typhimurium. The data set is described as follows: Antibacterial activity against Salmonella enterica serovar Typhimurium 14028 assessed as increase in sseJ-HA fusion protein secretion in bacterial cell containing fraction at 20 and 40 uM by immunoblotting. Format: functional, organism-based. Particulars: Salmonella enterica subsp. enterica serovar Typhimurium. In short, it runs like this:
as §5

In data set [15] the test system is Salmonella typhimurium. As to the kind of experiment: Antibacterial activity against Salmonella enterica serovar Typhimurium TT16729 expressing SPI1 effector protein assessed as localization of SipB-beta-lactamase fusion protein in osmotic shock sample at 20 uM by immunoblotting. Format: functional, organism-based. Particulars: Salmonella enterica subsp. enterica serovar Typhimurium.

Data set [16] relates to Salmonella typhimurium. The data set is described as follows: Antibacterial activity against Salmonella enterica serovar Typhimurium 14028 in mouse RAW264.7 cells assessed as reduction of intracellular bacterial replication at 40 uM after 16 hrs. Particulars: Salmonella enterica subsp. enterica serovar Typhimurium. It is filed as functional, organism-based. In short, it runs like this:
as §4

Data set [17] has as its system Salmonella typhimurium. The data set is described as follows: Antibacterial activity against Salmonella enterica serovar Typhimurium 14028 in mouse RAW264.7 cells assessed as increase in nitric oxide level at 40 uM after 16 hrs. Format: functional, organism-based. Particulars: Salmonella enterica subsp. enterica serovar Typhimurium. In short, it runs like this:
as §3

The test system of data set [18] is Salmonella typhimurium. As to the kind of experiment: Antibacterial activity against Salmonella enterica serovar Typhimurium TT16729 assessed as decrease in transcription of lacZ-sipC at 40 uM. It is filed as functional, organism-based. Particulars: Salmonella enterica subsp. enterica serovar Typhimurium.
Data set [19] deals with Salmonella typhimurium. The data set is described as follows: Antibacterial activity against Salmonella enterica serovar Typhimurium TT16729 assessed as reduction in expression of bacterial cell bound flagellin at 40 uM by SDS-PAGE. It is filed as functional, organism-based. Particulars: Salmonella enterica subsp. enterica serovar Typhimurium. In short, it runs like this: as §2

In data set [20] the test system is Salmonella typhimurium. The data set is described as follows: Antibacterial activity against Salmonella enterica serovar Typhimurium 14028 in mouse RAW264.7 cells assessed as reduction of nitric oxide level at 40 uM after 16 hrs. It is filed as functional, organism-based. Particulars: Salmonella enterica subsp. enterica serovar Typhimurium. In short, it runs like this:
as §3

The subject of data set [21] is Salmonella typhimurium. The data set is described as follows: Antibacterial activity against Salmonella enterica serovar Typhimurium TT16729 in mouse RAW264.7 cells assessed as increase in intracellular bacterial replication at 40 uM after 16 hrs. It is filed as functional, organism-based. Particulars: Salmonella enterica subsp. enterica serovar Typhimurium. In short, it runs like this: as §4

In data set [22] the test system is Salmonella typhimurium. As to the kind of experiment: Antibacterial activity against Salmonella enterica serovar Typhimurium TT16729 infected mouse RAW264.7 cells assessed as increase in nitric oxide level at 40 uM after 16 hrs in presence of tetracyclin. It is filed as functional, organism-based. Particulars: Salmonella enterica subsp. enterica serovar Typhimurium. In short, it runs like this: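 RAW264.7 cells infected with opsonized strain TT16729 (MOI 10:1, gentamicin protection), compound in medium from 1 h postinfection; bacterial protein synthesis blocked with tetracycline at 2 h postinfection. Medium nitrite measured at 16 h by Griess reagent (OD525) against sodium nitrite standards.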

Take `CCOc1cccc(/C=N/NC(=O)C(N)=O)c1O`: the result in the data set on Salmonella typhimurium [1] and with Salmonella typhimurium [2] was Active. Moreover, the result with Salmonella typhimurium [3] and in the data set with Salmonella typhimurium [5] was inactive. Further, the Activity in the data set with Salmonella typhimurium [4] is recorded as 2.7 cm; in the data set with MDCK, “Non-toxic”.

For the molecule `O=C(N/N=C/c1cc(Br)cc(Br)c1O)c1cccnc1`, the result in the data set on Salmonella typhimurium [6], in the data set with Salmonella typhimurium [7], in the data set with Salmonella typhimurium [8], with Salmonella typhimurium [9], with Salmonella typhimurium [1] and with Salmonella typhimurium [2] was Active. Further, the result with Salmonella typhimurium [10], with Salmonella typhimurium [11], in the data set on Salmonella typhimurium [12], in the data set with Salmonella typhimurium [13], with Salmonella typhimurium [16] and in the data set with Salmonella typhimurium [17] was Active. Moreover, the result in the data set with Salmonella typhimurium [18] was Active. The outcome with RAW264.7, in the data set on Salmonella typhimurium [14], in the data set on Salmonella typhimurium [5] and in the data set on Salmonella typhimurium [15] was inactive. The Activity was 2.7 cm with Salmonella typhimurium [4] and “Non-toxic” with MDCK.

Take `O=C(N/N=C/c1cc(Br)ccc1O)c1cccnc1`: the outcome in the data set with Salmonella typhimurium [1], with Salmonella typhimurium [19] and with Salmonella typhimurium [2] was Active. The figures for the Activity with Salmonella typhimurium [4] and with MDCK were 2.4 cm and “Non-toxic”, respectively. Further, in the data set with Salmonella typhimurium [5], the result was inactive.

Regarding `O=C(N/N=C/c1cc(Br)cc(Br)c1O)c1ccc([N+](=O)[O-])cc1`, the result in the data set on Salmonella typhimurium [1] and in the data set with Salmonella typhimurium [2] was Active. Further, the results for the Activity in the data set with Salmonella typhimurium [4] and with MDCK were 2.9 cm and “Non-toxic”, respectively. Further, the result with Salmonella typhimurium [5] was inactive.

`O=C(N/N=C/c1c(O)ccc2ccccc12)c1ccc(Cl)cc1`: the outcome in the data set with RAW264.7, with Salmonella typhimurium [14] and in the data set on Salmonella typhimurium [5] was inactive. Further, the result in the data set on Salmonella typhimurium [20], in the data set with Salmonella typhimurium [21], in the data set on Salmonella typhimurium [8], with Salmonella typhimurium [1], in the data set with Salmonella typhimurium [2] and in the data set on Salmonella typhimurium [12] was Active. In addition, the result in the data set with Salmonella typhimurium [22] was Active. The Activity in the data set with Salmonella typhimurium [4] is recorded as 3.1 cm; with MDCK, “Non-toxic”.

For `O=C(N/N=C/c1cc(Cl)cc(Cl)c1O)c1ccccc1`, the outcome with Salmonella typhimurium [1] and with Salmonella typhimurium [2] was Active. Besides, the figures for the Activity with Salmonella typhimurium [4] and in the data set on MDCK were 2.7 cm and “Non-toxic”, respectively. In addition, in the data set with Salmonella typhimurium [5], the result was inactive.

In the case of `O=C(N/N=C/c1ccc(O)c(O)c1O)c1ccco1`, the result with Salmonella typhimurium [1] and in the data set on Salmonella typhimurium [2] was Active. Besides, the results for the Activity in the data set with Salmonella typhimurium [4] and in the data set on MDCK were 2.9 cm and “Non-toxic”, respectively. Moreover, the result with Salmonella typhimurium [5] was inactive.

As to `O=C(N/N=C/c1ccc(O)c(O)c1O)c1ccccc1`, the outcome in the data set with Salmonella typhimurium [1] and with Salmonella typhimurium [2] was Active. The Activity with Salmonella typhimurium [4] is 3.3 cm; in the data set with MDCK, “Non-toxic”. The result with Salmonella typhimurium [5] was inactive.

`NC(=O)C(=O)N/N=C/c1cc(Br)ccc1O`: the outcome with Salmonella typhimurium [1], with Salmonella typhimurium [19], in the data set on Salmonella typhimurium [2] and in the data set with Salmonella typhimurium [3] was Active. For the same molecule, the Activity was 1.7 cm in the data set on Salmonella typhimurium [4] and “Non-toxic” with MDCK. In addition, in the data set with Salmonella typhimurium [5], the result was inactive.
